Measured values pooled from the literature.
Each line is one published result; the experiments were not run side by side.
Target: Casein kinase I isoform alpha (CSNK1A1, Homo sapiens, UniProt P48729)
Sequence (P48729 1-304, as in one of the studies): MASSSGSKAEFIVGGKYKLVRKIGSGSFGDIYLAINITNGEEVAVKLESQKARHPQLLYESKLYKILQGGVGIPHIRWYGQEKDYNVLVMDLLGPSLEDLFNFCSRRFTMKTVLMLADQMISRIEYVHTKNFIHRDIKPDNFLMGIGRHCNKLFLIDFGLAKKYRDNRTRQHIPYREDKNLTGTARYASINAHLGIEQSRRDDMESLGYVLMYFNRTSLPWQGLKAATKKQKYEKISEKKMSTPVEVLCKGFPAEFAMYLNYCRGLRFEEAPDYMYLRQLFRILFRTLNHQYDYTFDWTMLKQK

For `CCCCC(=O)Nc1ccc(-c2ccc3ncn(CCC)c(=O)c3c2)cn1`, the remaining binding was 89% (binding; competition with immobilised ligand; 0.5 µM).
For `COc1ccc2oc(-c3ccc4nc(N)oc4c3)c/c(=N\c3ccccc3NC(=O)CCN)c2c1`, the remaining binding was 102% (binding; 1 µM).
For `COc1ccc2[nH]c3c4[nH]c5ccc(OC)cc5c4c4c(c3c2c1)C(=O)NC4=O`, the remaining binding was 62% (binding; 1 µM).
With `CC#CC(=O)N1CCC[C@H]1c1nc(-c2ccc(C(=O)Nc3ccccn3)cc2)c2c(N)nccn12` the inhibition was 21% (enzyme activity; inhibitor; 1 µM).
`c1cc(Nc2cc(C3CC3)n[nH]2)nc(Nc2ccc3nc[nH]c3c2)n1` gave a kon of 5.43e+08 M⁻¹ s⁻¹ (binding; SPR).
For `C[C@H]1CC[C@H](n2c3cnccc3c3cnc(Nc4ccc5c(n4)CCN(C(=O)CO)C5)nc32)CC1`, the remaining signal was 94% (cell-free assay; 1 µM).
`CC(C)S(=O)(=O)c1ccc2nccc(Nc3ccc4sc(C5CCCC5)nc4c3)c2c1` gave an activity vs control of 103% (enzyme activity; inhibitor; 1 µM).
For `CO[C@@H]1[C@H](N(C)C(=O)c2ccccc2)C[C@H]2O[C@]1(C)n1c3ccccc3c3c4c(c5c6ccccc6n2c5c31)C(=O)NC4`, the inhibition was 33% (enzyme activity; inhibitor; 1 µM).
With `c1cc(-c2cnn3cc(-c4ccc(OCCN5CCCCC5)cc4)cnc23)ccn1` the kon was 2.49e+09 M⁻¹ s⁻¹ (binding; SPR).
`Cc1cc(O)c(-c2ccc([C@@H](C)CN(C)C)cc2)c2c1[nH]c(=O)c1sccc12` gave an inhibition of 6.33% (enzyme activity; inhibitor; 0.1 µM).
`C1=C/COCc2cc(ccc2OCCN2CCCC2)Nc2nccc(n2)-c2cccc(c2)COC/1` has a remaining binding of 85% (binding; 0.1 µM).
